inhibition, IC50 and Activity data for 26 compounds are collected here from ChEMBL document CHEMBL1153852, “Steroidal lactones as inhibitors of 17beta-hydroxysteroid dehydrogenase type 5: chemical synthesis, enzyme inhibitory activity, and assessment of estrogenic and androgenic activities” (Eur J Med Chem, 2009).

pIC50: −log10 of the molar value. Activity calls are given as the source filed them. No cut-off for these calls is given here.

Assay [1] has as its target T1, Aldo-keto reductase family 1 member C3 (Homo sapiens) (UniProt P42330).
T1 sequence (whole entry): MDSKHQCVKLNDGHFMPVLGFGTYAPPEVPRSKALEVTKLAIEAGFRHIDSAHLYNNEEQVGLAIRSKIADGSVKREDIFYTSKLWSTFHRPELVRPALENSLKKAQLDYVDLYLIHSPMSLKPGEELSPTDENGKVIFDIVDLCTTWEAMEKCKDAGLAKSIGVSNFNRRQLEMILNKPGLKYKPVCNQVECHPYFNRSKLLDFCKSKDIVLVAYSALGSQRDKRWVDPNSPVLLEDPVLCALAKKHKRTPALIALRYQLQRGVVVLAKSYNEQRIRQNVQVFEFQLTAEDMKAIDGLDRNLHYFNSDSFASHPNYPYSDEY
The assay can be described thus: Inhibition of human 17beta-HSD5 expressed in HEK293 cells assessed as enzyme-mediated transformation of [14C]-4-androstene-3,17-dione in to [14C]-testosterone at 0.3 uM after 18 hrs. Format: cell-based. In a few lines: (§1)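 Intact HEK-293 cells stably over-expressing human 17β-HSD5, in freshly changed culture medium. [14C]-4-androstene-3,17-dione is added at 100 nM with inhibitor from an ethanolic solution; controls get ethanol only. After 18 h the conversion to [14C]-T is measured.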

Assay [2] addresses T2, Aldo-keto reductase family 1 member C3 (Homo sapiens, UniProt P42330).
T2 sequence (P42330 whole entry): T1 sequence (whole entry)
The assay can be described thus: Inhibition of human 17beta-HSD5 expressed in HEK293 cells assessed as enzyme-mediated transformation of [14C]-4-androstene-3,17-dione in to [14C]-testosterone after 18 hrs. The assay is classed as cell-based. In a few lines:
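Intact HEK-293 cells stably over-expressing human 17β-HSD5, in fresh culture medium. [14C]-4-androstene-3,17-dione 0.1 μM with inhibitor added in ethanol (ethanol alone as control), 18 h.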

Assay [3] has as its target T1, Aldo-keto reductase family 1 member C3 (Homo sapiens). In words: Inhibition of human 17beta-HSD5 expressed in HEK293 cells assessed as enzyme-mediated transformation of [14C]-4-androstene-3,17-dione in to [14C]-testosterone at 3 uM after 18 hrs. The assay is classed as cell-based. In a few lines: as §1
Assay [4] concerns the target T3, Progesterone receptor (Rattus norvegicus) (UniProt Q63449).
T3 sequence (whole entry): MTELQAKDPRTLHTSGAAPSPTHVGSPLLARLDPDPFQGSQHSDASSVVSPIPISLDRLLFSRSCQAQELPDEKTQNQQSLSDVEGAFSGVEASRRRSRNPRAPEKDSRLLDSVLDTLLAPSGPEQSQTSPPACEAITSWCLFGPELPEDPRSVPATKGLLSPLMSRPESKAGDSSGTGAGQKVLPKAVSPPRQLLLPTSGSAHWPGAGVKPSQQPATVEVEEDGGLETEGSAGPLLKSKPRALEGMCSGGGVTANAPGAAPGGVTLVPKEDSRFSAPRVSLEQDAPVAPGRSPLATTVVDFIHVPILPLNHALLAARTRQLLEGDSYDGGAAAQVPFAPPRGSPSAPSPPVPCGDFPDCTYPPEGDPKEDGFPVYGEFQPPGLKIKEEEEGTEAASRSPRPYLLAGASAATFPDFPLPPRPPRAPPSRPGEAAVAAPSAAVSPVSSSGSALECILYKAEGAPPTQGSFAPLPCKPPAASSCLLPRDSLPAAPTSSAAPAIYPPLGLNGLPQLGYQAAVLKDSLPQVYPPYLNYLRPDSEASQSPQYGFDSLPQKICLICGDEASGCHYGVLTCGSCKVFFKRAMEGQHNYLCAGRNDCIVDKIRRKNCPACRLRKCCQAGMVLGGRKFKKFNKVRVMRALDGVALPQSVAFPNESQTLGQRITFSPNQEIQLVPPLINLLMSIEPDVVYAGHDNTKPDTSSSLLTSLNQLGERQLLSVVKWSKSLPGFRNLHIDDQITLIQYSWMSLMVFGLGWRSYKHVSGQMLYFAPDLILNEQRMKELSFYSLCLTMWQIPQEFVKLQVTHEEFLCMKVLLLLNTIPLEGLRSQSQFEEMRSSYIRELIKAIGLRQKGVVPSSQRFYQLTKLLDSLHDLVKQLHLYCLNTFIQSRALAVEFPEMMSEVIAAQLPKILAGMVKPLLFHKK
The assay can be described thus: Binding affinity to rat uterus progesterone receptor at 0.01 uM.

Assay [5] deals with T4, 17-beta-hydroxysteroid dehydrogenase type 3 (Homo sapiens) (UniProt P37058).
T4 sequence (whole entry): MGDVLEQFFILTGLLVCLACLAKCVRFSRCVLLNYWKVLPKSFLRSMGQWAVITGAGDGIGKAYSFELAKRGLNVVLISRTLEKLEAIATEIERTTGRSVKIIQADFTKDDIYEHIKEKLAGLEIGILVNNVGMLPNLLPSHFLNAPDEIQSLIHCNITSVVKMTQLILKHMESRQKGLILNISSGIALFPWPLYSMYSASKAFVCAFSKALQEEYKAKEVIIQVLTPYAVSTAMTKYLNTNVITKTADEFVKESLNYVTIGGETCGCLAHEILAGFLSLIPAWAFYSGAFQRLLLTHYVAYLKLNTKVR
In words: Inhibition of human 17beta-HSD3 expressed in HEK293 cells assessed as enzyme-mediated transformation of [14C]-4-androstene-3,17-dione in to [14C]-testosterone at 1 uM. The assay is classed as cell-based.

The target of assay [6] is T5, 17-beta-hydroxysteroid dehydrogenase type 2 (Homo sapiens) (UniProt P37059).
T5 sequence (whole entry): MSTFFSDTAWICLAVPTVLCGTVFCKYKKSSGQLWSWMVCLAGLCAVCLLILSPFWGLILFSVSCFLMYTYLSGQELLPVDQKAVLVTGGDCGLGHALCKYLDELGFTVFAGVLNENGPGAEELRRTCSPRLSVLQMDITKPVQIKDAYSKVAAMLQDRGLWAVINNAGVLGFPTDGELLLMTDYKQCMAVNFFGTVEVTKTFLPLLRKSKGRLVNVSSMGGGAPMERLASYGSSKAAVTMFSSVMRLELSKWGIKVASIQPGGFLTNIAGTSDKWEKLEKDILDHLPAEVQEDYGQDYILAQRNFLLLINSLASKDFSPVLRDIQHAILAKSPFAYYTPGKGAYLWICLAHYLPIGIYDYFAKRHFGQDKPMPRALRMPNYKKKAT
In words: Inhibition of human 17beta-HSD2 expressed in HEK293 cells assessed as enzyme-mediated transformation of [14C]-testosterone in to [14C]-4-androstene-3,17-dione at 1 uM. The assay is classed as cell-based.

In assay [7] the target is T5, 17-beta-hydroxysteroid dehydrogenase type 2 (Homo sapiens). In words: Inhibition of human 17beta-HSD2 expressed in HEK293 cells assessed as enzyme-mediated transformation of [14C]-testosterone in to [14C]-4-androstene-3,17-dione at 0.1 uM. The assay is classed as cell-based.
Assay [8] has as its target T4, 17-beta-hydroxysteroid dehydrogenase type 3 (Homo sapiens). In words: Inhibition of human 17beta-HSD3 expressed in HEK293 cells assessed as enzyme-mediated transformation of [14C]-4-androstene-3,17-dione in to [14C]-testosterone at 0.1 uM. Format: cell-based.

Regarding `C[C@]12CC[C@@H]3c4ccc(O)cc4CC[C@H]3[C@@H]1CC[C@@]21CCCCC(=O)O1`, the inhibition in assay [1] was 90%; in assay [3] it was 93%. Further, the pIC50 in assay [2] was 7.38.
With `C[C@]12CCC(=O)C=C1CC[C@@H]1[C@@H]2CC[C@]2(C)C(=O)CC[C@@H]12`, the inhibition in assay [1] was 21%; in assay [3], 45%.
For `C[C@]12CCC(=O)CC1CC[C@@H]1[C@@H]2CC[C@@]2(C)[C@H]1CC[C@@]21CCC(=O)O1` (stereo partly drawn), in that order: 15% and 63%.
The compound `C[C@@H]1C[C@H]2[C@@H]3CCC4=CC(=O)C=C[C@]4(C)[C@@]3(F)[C@@H](O)C[C@]2(C)[C@@]1(O)C(=O)CO` yielded an Activity in assay [4] of 0%.
Same read-out and setting: the value for `C[C@]12CCC(=O)C[C@@H]1CC[C@@H]1[C@@H]2CC[C@]2(C)[C@@H](O)CC[C@@H]12` was 3%.
Regarding `CC(=O)S[C@@H]1CC2=CC(=O)CC[C@]2(C)[C@H]2CC[C@@]3(C)[C@@H](CC[C@@]34CCC(=O)O4)[C@H]12`, the inhibition in assay [1] amounted to 27%; in assay [3], 57%.
For `C[C@]12CC[C@@H]3c4ccc(O)cc4CC[C@H]3[C@@H]1CC[C@]21CCC(=O)O1`, in that order: 22% and 45%.
In the case of `CCCC1CC[C@@]2(CC[C@H]3[C@@H]4CCc5cc(O)ccc5[C@H]4CC[C@@]32C)OC1=O` (mixture of isomers), the inhibition in assay [1] was found to be 41%; in assay [3], 83%.
For `COC1CC[C@@]2(CC[C@H]3[C@@H]4CCc5cc(O)ccc5[C@H]4CC[C@@]32C)O1` (stereo in doubt; 8), in that order: 0% and 16%.
As to `C[C@]12CC[C@@H]3c4ccc(O)cc4CC[C@H]3[C@@H]1C[C@H]1CCC(=O)O[C@H]12`, the inhibition worked out at 6% in assay [1] and 52% in assay [3].
Consider `COC1CC[C@@]2(CC[C@H]3[C@@H]4CCc5cc(O)ccc5[C@H]4CC[C@@]32C)O1` (stereo in doubt; 7), for which the results for the inhibition in assay [1] and in assay [3] were 0% and 4%, respectively.
For the compound `C[C@]12CC[C@@H]3c4ccc(O)cc4CC[C@H]3[C@@H]1CC[C@@]21CCC(O)O1` (mixture of isomers), the inhibition in assay [1] came to 19%; in assay [3], 61%.
In the case of `C[C@]12CCC(=O)CC1C(=O)C[C@@H]1[C@@H]2CC[C@@]2(C)[C@H]1CC[C@@]21CCC(=O)O1` (stereo partly drawn), the inhibition in assay [1] was determined as 14%; in assay [3] it was 45%.
For `COC(=O)C1CC[C@@]2(CC[C@H]3[C@@H]4CCc5cc(O)ccc5[C@H]4CC[C@@]32C)OC1=O` (mixture of isomers), the inhibition in assay [1] stood at 78%; in assay [3] it was 92%. In addition, the pIC50 in assay [2] was 7.14.
Regarding `C[C@]12CC[C@@H]3c4ccc(O)cc4CC[C@H]3[C@@H]1CC[C@@]21CCCC(=O)O1`, the inhibition in assay [5] was found to be 34%; in assay [1] it was 92%; in assay [8] it was 25%; in assay [3], 95%. In addition, the result in assay [6] and in assay [7] was Active. Further, the pIC50 in assay [2] is 7.70.
For `C[C@]12CC[C@@H]3c4ccc(O)cc4CC[C@H]3[C@@H]1C[C@@H]1CCC(=O)O[C@@H]12`, the inhibition in assay [1] was found to be 55%; in assay [3] it was 85%.
For `C[C@]12CC[C@@H]3c4ccc(O)cc4CC[C@H]3[C@@H]1C[C@@H]1CC(=O)O[C@@H]12`, in that order: 30% and 62%.
The compound `C[C@]12CC[C@@H]3c4ccc(O)cc4CC[C@H]3[C@@H]1CC[C@@H]2O` registered an Activity in assay [4] of 6%.
With `C[C@]12CC[C@@H]3c4ccc(O)cc4CC[C@H]3[C@@H]1CC[C@@]21CCC(=O)O1`, the values for the inhibition in assay [1] and in assay [3] were 47% and 79%, respectively.
On to `C[C@]12CC[C@@H]3c4ccc(O)cc4CC[C@H]3[C@@H]1C[C@@H]1CCCC(=O)O[C@@H]12`, for which the inhibition in assay [1] was 70%; in assay [3] it was 91%. In addition, in assay [2], the pIC50 was 7.18.
Regarding `C[C@]12CC[C@@H]3c4ccc(O)cc4CC[C@H]3[C@@H]1CC[C@@]21CC=CC(=O)O1`, the results for the inhibition in assay [1] and in assay [3] were 79% and 92%, respectively. For the same compound, in assay [2], the pIC50 was 7.31.
On to `C[C@]12CCC(=O)C=C1CC[C@@H]1[C@@H]2CC[C@@]2(C)[C@H]1CC[C@@]21CCC(=O)O1`, for which the inhibition was found to be 19% in assay [1] and 61% in assay [3].
In the case of `CC1CC(=O)O[C@]2(CC[C@H]3[C@@H]4CCc5cc(O)ccc5[C@H]4CC[C@@]32C)C1` (mixture of isomers), the inhibition in assay [1] was 88%; in assay [3], 94%. For the same compound, the pIC50 in assay [2] is 7.72.
For the compound `C=CCC1CC[C@@]2(CC[C@H]3[C@@H]4CCc5cc(O)ccc5[C@H]4CC[C@@]32C)OC1=O` (mixture of isomers), the inhibition in assay [1] came out at 68%; in assay [3] it was 91%. For the same compound, the pIC50 in assay [2] was 6.97.
Regarding `CC1CC[C@@]2(CC[C@H]3[C@@H]4CCc5cc(O)ccc5[C@H]4CC[C@@]32C)OC1=O` (mixture of isomers), the result in assay [6] and in assay [7] was Active. The inhibition in assay [1] was determined as 93%; in assay [3], 94%. Further, the pIC50 in assay [2] is 7.80.
In the case of `C[C@]12CCC3(CCC(=O)O3)CC1CC[C@@H]1[C@@H]2CC[C@@]2(C)[C@H]1CC[C@@]21CCC(=O)O1` (stereo partly drawn), the inhibition came out at 7% in assay [1] and 29% in assay [3].
